According to ChEMBL document CHEMBL1141070, “Synthesis and biological activity of flurbiprofen analogues as selective inhibitors of beta-amyloid(1)(-)(42) secretion” (J Med Chem, 2005):

What was measured:
Caco-2 = assay: Permeability in the Caco-2 cell; high absorption; assay type: ADME, cell-based; conditions: human
Outline: (§1)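 Caco-2 monolayers on polycarbonate Transwell inserts, 2 h at 37 °C. Apical and basolateral solutions analysed by LC-MS/MS (SRM). Papp = Cb·Vb/(C0·A·t).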

[1] = target: T1, Prostaglandin G/H synthase 1 (Rattus norvegicus) (UniProt Q63921); assay: Percent inhibition against cyclooxygenase-1 at 100 uM in rat blood
T1 sequence (whole entry): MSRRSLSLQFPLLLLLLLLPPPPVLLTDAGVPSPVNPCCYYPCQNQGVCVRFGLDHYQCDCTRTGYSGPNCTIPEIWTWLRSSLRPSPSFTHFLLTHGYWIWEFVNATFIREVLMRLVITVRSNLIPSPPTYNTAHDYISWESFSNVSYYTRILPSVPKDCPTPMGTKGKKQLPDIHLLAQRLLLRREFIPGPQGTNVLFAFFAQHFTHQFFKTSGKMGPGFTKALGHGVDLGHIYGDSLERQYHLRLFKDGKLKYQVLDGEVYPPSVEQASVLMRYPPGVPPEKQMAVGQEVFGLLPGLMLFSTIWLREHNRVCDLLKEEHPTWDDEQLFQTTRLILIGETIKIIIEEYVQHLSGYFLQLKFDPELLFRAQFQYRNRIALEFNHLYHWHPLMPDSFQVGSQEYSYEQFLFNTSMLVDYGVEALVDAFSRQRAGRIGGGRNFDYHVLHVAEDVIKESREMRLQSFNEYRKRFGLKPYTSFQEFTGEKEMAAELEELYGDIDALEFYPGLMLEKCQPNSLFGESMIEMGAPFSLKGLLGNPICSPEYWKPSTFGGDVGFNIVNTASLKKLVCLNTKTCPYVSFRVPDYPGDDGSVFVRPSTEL
Outline: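 Fresh rat whole blood preincubated 1 h at 37 °C with compound (100 μM) or DMSO (0.3% final). Stimulated 30 min with A23187 calcium ionophore; plasma thromboxane B2 measured by radioimmunoassay.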

[2] = Maximum time corresponding to maximum concentration after administration to rats at a dose of 0.5 mg/kg intravenously; assay type: ADME, organism-based; set-up: dose 0.5 mg/kg, route intravenous; conditions: rat, in vivo, iv
[3] = Area under curve after administration to rats at adose of 2.5 mg/kg orally; assay type: ADME, organism-based; set-up: dose 2.5 mg/kg, route oral; conditions: rat, in vivo, po
[4] = Maximum time corresponding to maximum concentration after administration to rats at a dose of 2.5 mg/kg orally; assay type: ADME, organism-based; set-up: dose 2.5 mg/kg, route oral; conditions: rat, in vivo, po
[5] = target: T2, Amyloid-beta precursor protein (Homo sapiens, UniProt P05067); assay: Inhibition of A beta 40 peptide 100 um
Target sequence in this assay (P05067 whole entry): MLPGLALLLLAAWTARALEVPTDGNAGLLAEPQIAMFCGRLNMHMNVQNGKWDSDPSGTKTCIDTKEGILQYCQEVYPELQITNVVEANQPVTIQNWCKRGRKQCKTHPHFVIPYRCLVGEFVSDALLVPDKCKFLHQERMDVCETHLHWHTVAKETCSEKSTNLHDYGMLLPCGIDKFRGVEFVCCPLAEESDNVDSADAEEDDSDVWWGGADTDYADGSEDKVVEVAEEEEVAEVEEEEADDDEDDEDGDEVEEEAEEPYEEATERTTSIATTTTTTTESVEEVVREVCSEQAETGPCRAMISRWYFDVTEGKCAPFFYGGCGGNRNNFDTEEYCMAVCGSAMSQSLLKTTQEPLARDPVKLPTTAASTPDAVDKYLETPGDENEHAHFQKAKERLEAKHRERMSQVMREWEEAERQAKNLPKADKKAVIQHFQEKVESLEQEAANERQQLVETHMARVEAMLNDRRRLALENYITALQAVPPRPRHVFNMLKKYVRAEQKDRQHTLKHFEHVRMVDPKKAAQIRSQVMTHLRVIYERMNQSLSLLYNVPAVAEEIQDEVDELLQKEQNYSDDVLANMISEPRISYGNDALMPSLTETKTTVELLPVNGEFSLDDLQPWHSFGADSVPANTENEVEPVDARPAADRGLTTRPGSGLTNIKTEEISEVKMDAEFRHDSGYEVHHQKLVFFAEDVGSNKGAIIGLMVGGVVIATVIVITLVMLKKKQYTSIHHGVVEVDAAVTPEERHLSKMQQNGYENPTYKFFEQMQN

[6] = Absolute oral bioavailability after administration to rats at a dose of 2.5 mg/kg orally; conditions: rat, in vivo
[7] = In vivo steady state metabolic clearance of the compound; conditions: rat
[8] = Maximal concentration in rats after 2.5 mg/kg oral dose; assay type: ADME, organism-based; set-up: dose 2.5 mg/kg, route oral; conditions: rat, in vivo
[9] = target: T2, Amyloid-beta precursor protein; conditions: at 100 µM
Target sequence in this assay (P05067 whole entry): as above

[10] = target: T2, Amyloid-beta precursor protein; assay: Inhibitory concentration against beta-amyloid-42 (Abeta42) secretion was evaluated in human neuroglioma cells (H4-APP695NL); assay type: functional, cell-based
Outline: (§2)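 H4-APP695NL human neuroglioma cells (APP695 Swedish K595N/M596L) seeded at 2 × 10^5/well and grown 24 h to confluence. Increasing compound concentrations added overnight; DMSO 1% as vehicle. Supernatant Aβ42 or Aβ40 measured by electrochemiluminescence immunoassay: biotinylated 4G8 plus C-terminus-specific rabbit antibodies, captured on streptavidin beads.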
Target sequence in this assay (P05067 18-770 limits assumed): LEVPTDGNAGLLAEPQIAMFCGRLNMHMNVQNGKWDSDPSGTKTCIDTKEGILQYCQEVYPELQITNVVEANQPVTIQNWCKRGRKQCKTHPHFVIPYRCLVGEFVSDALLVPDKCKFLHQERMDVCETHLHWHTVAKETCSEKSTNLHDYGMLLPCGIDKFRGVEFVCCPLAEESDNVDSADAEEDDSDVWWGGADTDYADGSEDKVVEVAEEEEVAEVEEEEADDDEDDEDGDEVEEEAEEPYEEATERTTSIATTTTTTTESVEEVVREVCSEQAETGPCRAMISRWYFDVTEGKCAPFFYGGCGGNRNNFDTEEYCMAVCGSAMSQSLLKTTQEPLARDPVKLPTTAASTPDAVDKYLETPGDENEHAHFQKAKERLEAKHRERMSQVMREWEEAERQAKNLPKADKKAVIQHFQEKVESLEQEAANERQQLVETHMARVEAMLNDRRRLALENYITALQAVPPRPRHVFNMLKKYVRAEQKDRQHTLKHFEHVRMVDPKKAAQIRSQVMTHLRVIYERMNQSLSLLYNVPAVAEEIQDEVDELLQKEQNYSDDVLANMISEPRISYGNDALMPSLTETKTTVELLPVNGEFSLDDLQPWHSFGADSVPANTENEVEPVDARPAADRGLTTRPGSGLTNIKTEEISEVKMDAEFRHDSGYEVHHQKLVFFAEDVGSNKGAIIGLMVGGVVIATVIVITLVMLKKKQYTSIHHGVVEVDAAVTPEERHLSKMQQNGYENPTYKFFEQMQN

[11] = Concentration ratio in cerebrospinal fluid and plasma; conditions: rat
[12] = Elimination phase half-life after administration to rats at a dose of 2.5 mg/kg orally; assay type: ADME, organism-based; set-up: dose 2.5 mg/kg, route oral; conditions: rat, in vivo, po
[13] = Area under curve after administration to rats at adose of 0.5 mg/kg intravenously; assay type: ADME, organism-based; set-up: dose 0.5 mg/kg, route intravenous; conditions: rat, in vivo, iv
[14] = Maximal concentration in rats after 0.5 mg/kg intravenous dose; assay type: ADME, organism-based; set-up: dose 0.5 mg/kg, route intravenous; conditions: rat, in vivo
[15] = Total body clearance after administration to rats at a dose of 0.5 mg/kg intravenously; assay type: ADME, organism-based; set-up: dose 0.5 mg/kg, route intravenous; conditions: rat, in vivo, iv
[16] = Elimination phase half-life after administration to rats at a dose of 0.5 mg/kg intravenously; assay type: ADME, organism-based; set-up: dose 0.5 mg/kg, route intravenous; conditions: rat, in vivo, iv
Cytochrome P450 2C19 [17] = target: T3, Cytochrome P450 2C19 (Homo sapiens, UniProt P33261); assay: Interaction with human cytochrome P450 isoform 2C19 expressed in baculovirus-insect cells; assay type: ADME
T3 sequence (P33261 whole entry, canonical isoform): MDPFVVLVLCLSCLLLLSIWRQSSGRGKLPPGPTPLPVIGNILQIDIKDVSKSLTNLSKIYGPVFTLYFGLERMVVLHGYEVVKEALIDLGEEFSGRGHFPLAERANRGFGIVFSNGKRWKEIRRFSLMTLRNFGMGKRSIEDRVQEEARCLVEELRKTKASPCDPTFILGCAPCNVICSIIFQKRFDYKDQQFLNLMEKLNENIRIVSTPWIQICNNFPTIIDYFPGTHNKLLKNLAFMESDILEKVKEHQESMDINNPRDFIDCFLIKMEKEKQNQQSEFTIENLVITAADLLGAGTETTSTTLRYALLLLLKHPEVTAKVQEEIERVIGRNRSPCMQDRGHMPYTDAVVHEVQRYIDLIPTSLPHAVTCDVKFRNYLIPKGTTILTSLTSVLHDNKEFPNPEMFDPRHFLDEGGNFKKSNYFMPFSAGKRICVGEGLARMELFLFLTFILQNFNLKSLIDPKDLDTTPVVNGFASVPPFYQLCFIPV
Outline: (§3)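 Microsomes from baculovirus-insect cells expressing human CYP1A2, 2C9, 2C19, 2D6 or 3A4. Compound serially diluted with an NADPH-regenerating mix (16.3 μM NADP+, 0.83 mM glucose-6-phosphate, 0.83 mM MgCl2, 0.4 U/mL G6PDH). Pre-warmed 10 min at 37 °C, then isoform-specific substrate added in 0.35 M potassium phosphate pH 7.4. Fluorometric read-out; IC50 by nonlinear regression.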

[18] = Maximal concentration in rats after 1.5 mg/kg intravenous dose; assay type: ADME, organism-based; set-up: dose 1.5 mg/kg, route intravenous; conditions: rat, in vivo
[19] = Maximal concentration in rats after 7.6 mg/kg oral dose; assay type: ADME, organism-based; set-up: dose 7.6 mg/kg, route oral; conditions: rat, in vivo
[20] = Elimination phase half-life after administration to rats at a dose of 7.6 mg/kg orally; assay type: ADME, organism-based; set-up: dose 7.6 mg/kg, route oral; conditions: rat, in vivo, po
Cytochrome P450 2C19 [21] = target: T3, Cytochrome P450 2C19; assay: Compound was tested for interaction with baculovirus-insect cells expressing human cytochrome P450; No interactions at 100 uM; assay type: ADME
[22] = Area under curve after administration to rats at a dose of 7.6 mg/kg orally; assay type: ADME, organism-based; set-up: dose 7.6 mg/kg, route oral; conditions: rat, in vivo, po
[23] = Total body clearance after administration to rats at a dose of 1.5 mg/kg intravenously; assay type: ADME, organism-based; set-up: dose 1.5 mg/kg, route intravenous; conditions: rat, in vivo, iv
[24] = Maximum time corresponding to maximum concentration after administration to rats at a dose of 1.5 mg/kg intravenously; assay type: ADME, organism-based; set-up: dose 1.5 mg/kg, route intravenous; conditions: rat, in vivo, iv
[25] = target: T4, Prostaglandin G/H synthase 1 (Rattus norvegicus, UniProt Q63921); assay: Concentration required to inhibit cyclooxygenase-1 in rat blood
T4 sequence (Q63921 whole entry): T1 sequence (whole entry)
Outline: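 Fresh rat whole blood was preincubated 1 h at 37 °C with compound (100 μM or a concentration series; DMSO 0.3% final). It was then stimulated 30 min with the Ca²⁺ ionophore A23187. Thromboxane B2 in the plasma was measured by radioimmunoassay.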

[26] = Absolute oral bioavailability after administration to rats at a dose of 7.6 mg/kg orally; assay type: ADME, organism-based; conditions: rat, in vivo
[27] = Area under curve after administration to rats at adose of 1.5 mg/kg intravenously; assay type: ADME, organism-based; set-up: dose 1.5 mg/kg, route intravenous; conditions: rat, in vivo, iv
[28] = Maximum time corresponding to maximum concentration after administration to rats at a dose of 7.6 mg/kg orally; assay type: ADME, organism-based; set-up: dose 7.6 mg/kg, route oral; conditions: rat, in vivo, po
[29] = Elimination phase half-life after administration to rats at a dose of 1.5 mg/kg intravenously; assay type: ADME, organism-based; set-up: dose 1.5 mg/kg, route intravenous; conditions: rat, in vivo, iv
[30] = Intestinal drug absorption was estimated in vitro using human colon adenocarcinoma (Caco-2) cell monolayers; assay type: ADME; outline: as §1
[31] = Total body clearance after administration to rats at a dose of 0.5 mg/kg intravenously; conditions: rat, in vivo, iv
[32] = Area under curve after administration to rats at a dose of 0.5 mg/kg intravenously; assay type: ADME, organism-based; set-up: dose 0.5 mg/kg, route intravenous; conditions: rat, in vivo, iv
[33] = Area under curve after administration to rats at a dose of 2.5 mg/kg orally; assay type: ADME, organism-based; set-up: dose 2.5 mg/kg, route oral; conditions: rat, in vivo, po
[34] = Absolute oral bioavailability after administration to rats at a dose of 2.5 mg/kg orally; conditions: rat, in vivo; remark: listed apart in the source
Cytochrome P450 2C9 [35] = target: T5, Cytochrome P450 2C9 (Homo sapiens, UniProt P11712); assay: Interaction with human cytochrome P450 isoform 2C9 expressed in baculovirus-insect cells; assay type: ADME; outline: as §3
T5 sequence (P11712 whole entry, canonical isoform): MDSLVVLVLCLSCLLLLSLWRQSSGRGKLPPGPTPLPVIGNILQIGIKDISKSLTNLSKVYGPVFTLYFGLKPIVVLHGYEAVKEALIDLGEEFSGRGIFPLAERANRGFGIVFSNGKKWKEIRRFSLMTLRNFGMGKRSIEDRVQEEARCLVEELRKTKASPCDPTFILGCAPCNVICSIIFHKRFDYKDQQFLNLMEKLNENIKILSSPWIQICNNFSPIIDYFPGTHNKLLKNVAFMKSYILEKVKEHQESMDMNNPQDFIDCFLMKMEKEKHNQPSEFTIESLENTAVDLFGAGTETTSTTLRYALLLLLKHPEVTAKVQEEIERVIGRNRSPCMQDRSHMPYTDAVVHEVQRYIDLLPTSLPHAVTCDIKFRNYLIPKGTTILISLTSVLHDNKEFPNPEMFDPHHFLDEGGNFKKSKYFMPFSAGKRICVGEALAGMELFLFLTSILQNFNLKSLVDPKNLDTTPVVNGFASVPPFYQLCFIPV

Cytochrome P450 2C9 [36] = target: T5, Cytochrome P450 2C9; assay: Interaction with human cytochrome P450 isoform 2C9 expressed in baculovirus-insect cells at 100 uM; assay type: ADME; outline: as §3
Cytochrome P450 2C9 [37] = target: T5, Cytochrome P450 2C9; assay: Interaction with human cytochrome P450 isoform 2C9 expressed in baculovirus-insect cells; Activation was observed due to interference in assay; assay type: ADME; outline: as §3
[38] = target: T2, Amyloid-beta precursor protein; assay: Concentration required to inhibit A beta 40 peptide; outline: as §2
Target sequence in this assay (P05067 whole entry): as the sequence (P05067 whole entry) above

Question: With `O=C(O)C1(c2ccc(-c3ccc(C(F)(F)F)cc3)c(F)c2)CC1` as the compound, how does the Absoption (Caco-2) read?
Answer: High

Question: And the inhibition [1]?
Answer: < 1%

Question: And the Tmax [2]?
Answer: 4.8 min

Question: What about the AUC [3] of the same compound?
Answer: 2613 µg/h/mL

Question: And the Tmax [4]?
Answer: 4 h

Question: What about the Inhibition [5] of the same compound?
Answer: 22%

Question: And the bioavailability [6]?
Answer: 90.9%

Question: And the Clearance [7]?
Answer: 0.52 mL/h

Question: What about the Cmax [8] of the same compound?
Answer: 54.9 µg/mL

Question: What about the inhibition [9] of the same compound?
Answer: 55%

Question: What about the IC50 [10] of the same compound?
Answer: 111 µM

Question: And the Ratio [11]?
Answer: 1.8%

Question: What about the half-life [12] of the same compound?
Answer: 32.8 h

Question: What about the AUC [13] of the same compound?
Answer: 575 µg/h/mL

Question: And the Cmax [14]?
Answer: 14.4 µg/mL

Question: And the Clearance [15]?
Answer: 0.9 mL/h/kg

Question: And the half-life [16]?
Answer: 36.2 h

Question: And the IC50 (Cytochrome P450 2C19 [17])?
Answer: 71 µM

Question: What does the source list for `CC(C(=O)O)c1ccc(-c2ccccc2)c(F)c1` (stereo not given) [FLURBIPROFEN]?
Answer: Cmax [18]: 9.1 µg/mL; Cmax [19]: 49.1 µg/mL; half-life [20]: 4.9 h; Inhibition (Cytochrome P450 2C19 [21]): No interactions; AUC [22]: 311 µg/h/mL; Clearance [23]: 19.1 mL/h/kg; Tmax [24]: 0.3 h; IC50 [25]: 0.17 µM; bioavailability [26]: 78.3%; Clearance [7]: 13.9 mL/h; inhibition [9]: 30%; IC50 [10]: 305 µM; AUC [27]: 78 µg/h/mL; Tmax [28]: 0.5 h; half-life [29]: 5.1 h; Papp [30]: > 50 nm/s

Question: Which Clearance [31] does the source give for `O=C(O)C1(c2ccc(-c3ccc(Cl)c(Cl)c3)c(F)c2)CC1` here?
Answer: 2.9 mL/h/kg

Question: And the Absorption (Caco-2)?
Answer: High

Question: And the inhibition [1]?
Answer: < 1%

Question: What about the AUC [32] of the same compound?
Answer: 173 µg/h/mL

Question: What about the Clearance [7] of the same compound?
Answer: 1.5 mL/h

Question: And the Cmax [8]?
Answer: 16.2 µg/mL

Question: What about the inhibition [9] of the same compound?
Answer: 79%

Question: And the IC50 [10]?
Answer: 41 µM

Question: What about the T1/2 [12] of the same compound?
Answer: 20.7 h

Question: And the half-life [12]?
Answer: 20.7 h

Question: And the AUC [33]?
Answer: 435 µg/h/mL

Question: What about the Cmax [14] of the same compound?
Answer: 6.1 µg/mL

Question: What about the bioavailability [34] of the same compound?
Answer: 50.2%

Question: And the IC50 (Cytochrome P450 2C9 [35])?
Answer: 38 µM

Question: And the IC50 (Cytochrome P450 2C19 [17])?
Answer: 25 µM

Question: Which Activation (Cytochrome P450 2C9 [36]) does the source give for `CC(C(=O)O)c1ccc(-c2csc3ccccc23)c(F)c1` (stereo not given) here?
Answer: > 50%

Question: What about the inhibition [1] of the same compound?
Answer: 68%

Question: And the inhibition [9]?
Answer: 96%

Question: What about the IC50 [10] of the same compound?
Answer: 83 µM

Question: And the Papp [30]?
Answer: > 50 nm/s

Question: What does the source list for `CC(C(=O)O)c1ccc(-c2cc(Cl)cc(Cl)c2)c(F)c1` (stereo not given)?
Answer: inhibition [1]: 65%; Activation (Cytochrome P450 2C9 [37]): > 50%; inhibition [9]: 75%; IC50 [10]: 77 µM; IC50 [38]: 94 µM; Papp [30]: > 50 nm/s
